From PubChem
XBP1 UPR activ – activators of adaptive arm of unfolded protein response (XBP1). CHO-XBP1 luciferase reporter, IRE1-XBP1 UPR activation, luminescence; percent of tunicamycin response, DMSO as zero. activation, % at 20 µM. 0.33% of 330,000 active;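 active means versus positive control, 20 µM dose yields 30% or more activation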
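Signal: luciferase luminescence; Assay system: CHO-XBP1 luciferase reporter cells; Amount: one thousand reporter cells per well; Dosing: 20 µM single concentration, DMSO 1%; Benchmarks: high control tunicamycin 10 µg/mL final, low control DMSO vehicle only; Schedule: 6 h compound exposure at 37 °C, 5% CO2; Evaluation: percent activation relative to tunicamycin reference.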
697 NFkB inh – inhibitors of the PMA/ionomycin-induced NF-kB reporter in 697 B cells | 697 B-cell NF-kB luciferase reporter, 16 h | 0.33% of 330,000 active | inhibition, % at 4 µM; in the data active means inhibition above about 35%
Gli-Sufu block – blocks Gli-Sufu signaling in a luciferase reporter. Sufu-KO-LIGHT fibroblasts, Gli luciferase reporter luminescence. inhibition, % at 5 µM. 0.74% of 340,000 active. AID 588413;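 active means inhibition above about 55%, limit read from the data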
Jurkat NFkB inh – inhibitors of the PMA/ionomycin-induced NF-kB reporter in Jurkat cells | inhibition, % at 4 µM | PMA/ionomycin-induced NF-kB luciferase reporter, luminescence | 0.53% of 330,000 active; in the data active means inhibition above about 50%
CHOP inhibitor – blocks CHOP induction under ER stress; inhibition, % at 10 µM; CHO-K1 CHOP-promoter luciferase, tunicamycin-induced, 15-18 h; 3.8% of 220,000 active;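 active means compounds that reduced the stress-induced luciferase reporter signal by more than about 70% of percent inhibition, limit read from the data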
UPR CHOP act – activators of apoptotic arm of unfolded protein response (CHOP); CHO-CHOP luciferase reporter, UPR activation, luminescence; percent of tunicamycin response over DMSO baseline; 0.34% of 330,000 active; AID 449763; activation, % at 10 µM;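 active means at 10 µM dose, activation of 40% or more, normalized to positive control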
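Assay system: CHO-CHOP cells, stable luciferase reporter of PERK-eIF2a-CHOP signalling / Buffer or medium: F12 plus 10% serum / Compound dosing: one dose, 10 µM in 0.5% DMSO / Times: 6 h compound treatment, 37 °C / Technique: luciferase luminescence / Read-out: % reporter activation, DMSO baseline versus tunicamycin full activation / Benchmarks: tunicamycin and DMSO controls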
Jurkat NFkB conf – lowers PMA/ionomycin-induced NF-kB signal in Jurkat cells. AID 435020. shares compounds with Jurkat NFkB inh. inhibition, % at 4 µM. Jurkat NF-kB luciferase, 16 h. 27% of 2,700 active;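 active means inhibition reaching about 45% at 4 µM in either replicate, limit read from the data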
Of the large screens only hits and unclear results are named; the others gave an inactive call (follow-up assays come after a bar, where shown). Most compounds without a hit are left out; they make up all but 3.9% or so of the library.

S=C(NCCCN1CCOCC1)N1CCN(c2nc(-c3ccccc3)cs2)CC1	none
CCOc1ccc(-c2[nH]ncc2-c2ccc(OC)c(OC)c2)c(O)c1	Jurkat NFkB inh 63.5 (no result: CHOP inhibitor) | Jurkat NFkB conf 57.4
O=C(CN1CCCC1)Nc1ccc(OCc2ccccc2)cc1	none
CC(=O)c1ccc(N2CCN(S(=O)(=O)c3ccc4c(c3)CC(C)N4C(=O)C3CC3)CC2)cc1 (configuration not stated)	Gli-Sufu block 66.5, Jurkat NFkB inh 57.7 (no result: CHOP inhibitor) | Jurkat NFkB conf inactive
FC(F)(F)c1cc(-c2ccco2)nc(NCc2cccnc2)n1	none
COc1ccc2c(c1)C(=O)N1[C@H]3c4cc(Br)ccc4OC[C@@H]3[C@H](c3ccccc3)[C@]1(C)C(=O)N2	Jurkat NFkB inh 52 (no result: CHOP inhibitor) | Jurkat NFkB conf 53
Cc1ccc2[nH]c(-c3cccc(F)c3)cc(=O)c2c1	Jurkat NFkB inh 52.3 | Jurkat NFkB conf inactive
C=CCN(CC=C)c1ncnc2[nH]ncc12	none (no result: XBP1 UPR activ, 697 NFkB inh, Jurkat NFkB inh, CHOP inhibitor, UPR CHOP act)
CCOC(=O)c1ccccc1NC(=O)C(C)Oc1ccccc1 (configuration not stated)	none
CCOc1ccc(Br)cc1C1=CC(=O)C[C@H](c2ccc(OC)cc2)C1	Jurkat NFkB inh 65 (no result: CHOP inhibitor) | Jurkat NFkB conf inactive
COc1ccc(C(=O)c2ccc(N(C)C)cc2)c(OC)c1	Jurkat NFkB inh 68 (no result: CHOP inhibitor) | Jurkat NFkB conf 47
O=C(N/N=C/c1ccc(O)c(O)c1)c1cccc(S(=O)(=O)N2CCCCC2)c1	none
Cc1ccc(Cn2ccsc2=NC(=O)COC(=O)c2ccc(NC(=O)CC#N)cc2)cc1	none (no result: CHOP inhibitor)
COc1cc(OC)c(OC)cc1/C=N/Nc1nc2ccccc2[nH]1	none
CCCN(CC(=O)Nc1ccccc1OC)CC(=O)c1c(N)n(Cc2ccccc2)c(=O)n(C)c1=O	none (no result: XBP1 UPR activ, 697 NFkB inh, Jurkat NFkB inh, CHOP inhibitor, UPR CHOP act)
O=C(Nc1ccc(OC(F)F)c(Cl)c1)c1ccccn1	none | Jurkat NFkB conf inactive
Cc1ccc2nc(SCC(=O)Nc3ccc(C(N)=O)cc3)[nH]c2c1	none
Clc1ccc(-c2c[n+](Cc3ccc(Br)cc3)c3n2CCCCC3)cc1	none
O=C(C[C@H]1C[C@H](C(=O)N2CCCCC2)[C@@]2(CCc3ccccc3)c3[nH]c4ccc(Cl)cc4c3CCN2C1=O)NCCc1ccccn1	none (no result: Jurkat NFkB inh, CHOP inhibitor)
CC(C)(C)Cc1nnc(NC(=O)c2ccco2)s1	none (no result: CHOP inhibitor)
CCN1/C(=C/c2ccc3ccccc3[n+]2CCCS(=O)(=O)[O-])C=Cc2cc(C)ccc21	none (no result: XBP1 UPR activ, 697 NFkB inh, Jurkat NFkB inh, CHOP inhibitor, UPR CHOP act)
CCOC(=O)c1ccc(-c2c(-c3cc(OC)c(OC)c(OC)c3)noc2C)cc1F	Jurkat NFkB inh 56.7 (no result: CHOP inhibitor) | Jurkat NFkB conf inactive
Cc1cnc(C=NNC(N)=S)c2cccc(N)c12	none (no result: XBP1 UPR activ, 697 NFkB inh, Jurkat NFkB inh, CHOP inhibitor, UPR CHOP act)
O=C(Oc1ccc(/C=N/Nc2ccccc2)cc1)c1ccccc1	none
CCn1c2ccccc2c2cc(NC(=O)CNCc3ccccc3OC)ccc21	Jurkat NFkB inh 53 (no result: CHOP inhibitor) | Jurkat NFkB conf inactive
O=C(O)c1cc2c(N3CCC(Cc4ccccc4)CC3)ncnc2s1	none
O=C(O)/C=C/c1cn(-c2ccccc2)nc1-c1cc2ccccc2oc1=O	none | Jurkat NFkB conf inactive
Cc1cc(N2CCCC2)ccc1NC(=O)CN1C(=O)NC2(CCCCC2)C1=O	none (no result: CHOP inhibitor)
O=C(CC12CC3CC(CC(C3)C1)C2)Nc1c(F)cccc1F	none (no result: CHOP inhibitor)
COc1cc2nc(NC(=O)c3ccco3)sc(=O)c2cc1OC	Jurkat NFkB inh 80 | Jurkat NFkB conf 89
CCc1ccc(S(=O)(=O)/N=C2\C=C(Nc3cccc(C(=O)O)c3)C(=O)c3ccccc32)cc1	none (no result: CHOP inhibitor)
CCOC(=O)N1CCN(S(=O)(=O)c2ccc(C(=O)Nc3nc4ccccc4s3)cc2)CC1	none
CCN(CC)S(=O)(=O)c1ccc(N/N=C/c2cc(OC)c(OC)cc2OC)nc1	none
O=C(N1CCN(c2ccccn2)CC1)N1c2ccccc2Sc2ccccc21	Jurkat NFkB inh 68 (no result: CHOP inhibitor) | Jurkat NFkB conf inactive
O=C(CSc1nnc(-c2ccc(Br)cc2)o1)Nc1cccc(C(=O)O)c1	Jurkat NFkB inh 75 (no result: CHOP inhibitor) | Jurkat NFkB conf inactive
COc1ccc(C2=NS(=O)(=O)N(C)C(C(=O)N3CCCCC3)=C2)cc1OC	none (no result: CHOP inhibitor)
CC(=O)N1c2ccc(S(=O)(=O)N3CCC(C(=O)Nc4cccc(C)n4)CC3)cc2CC1C (configuration not stated)	Jurkat NFkB inh 53.8 (no result: CHOP inhibitor) | Jurkat NFkB conf 50.4
Cc1ccc(NC(=O)CCN2C(=O)C3CCCCC3C2=O)cc1[N+](=O)[O-] (configuration not stated)	none (no result: CHOP inhibitor)
O=C(COC(=O)c1ccccc1)NCc1ccco1	none
COC(=O)C1=C[C@@H](C(=O)OC)C2C3=C(C(=O)C24CCCCC4)[C@H](C)n2c(=O)n(C)c(=O)n2[C@@H]3C1 (some centres not stated)	none (no result: CHOP inhibitor)
Cc1ccc(S(=O)(=O)Nc2ccccc2-c2ccccc2)cc1	Jurkat NFkB inh 59 | Jurkat NFkB conf 50
N#C/C(=C\c1ccccc1C(F)(F)F)C(=O)Nc1ccccc1	none
COC(=O)c1ccc2nc(Nc3nc4c(F)cc(F)cc4s3)sc2c1	Jurkat NFkB inh 63, CHOP inhibitor 92 | Jurkat NFkB conf 92
COc1ccc(NC(=O)C(c2ccc(Cl)cc2)C(C)C)cn1 (configuration not stated)	none (no result: CHOP inhibitor)
O=C(c1ccc(F)cc1F)C1CCN(c2ccc([N+](=O)[O-])cn2)CC1	Jurkat NFkB inh 86 | Jurkat NFkB conf inactive
COc1ccc(-c2cc(-c3ccccc3O)[nH]n2)cc1OC	none | Jurkat NFkB conf inactive
Cc1ccc(-c2cn(-c3ccccc3)c(SCC(=O)NC3CCS(=O)(=O)C3)n2)cc1C (configuration not stated)	none | Jurkat NFkB conf inactive
COc1cc(C2=NOC(C(=O)NCc3ccc(F)cc3)C2)cc(OC)c1OC (configuration not stated)	Jurkat NFkB inh 68.3 (no result: CHOP inhibitor) | Jurkat NFkB conf 52.0
Cc1ccc(NC(NC(=O)c2cccs2)C(Cl)(Cl)Cl)cc1 (configuration not stated)	none
CC(=O)c1sc(NC(=O)c2ccc(C(C)(C)C)cc2)nc1C	none | Jurkat NFkB conf inactive
COc1ccc(/C=C(\NC(=O)c2ccc(Cl)cc2)C(=O)NCC2CCCO2)cc1OC (configuration not stated)	none (no result: CHOP inhibitor)
O=C(NCC1COc2ccccc2O1)c1ccc(F)c(S(=O)(=O)N2CCOCC2)c1 (configuration not stated)	none (no result: CHOP inhibitor)
COc1ccc(-c2cc(C(=O)N3CCN(c4ccccc4)CC3)c3ccccc3n2)cc1	Jurkat NFkB inh 60 | Jurkat NFkB conf inactive
Cc1c(C(=O)Nc2cccc(Cl)c2)oc2ccc(S(=O)(=O)N3CCC4(CC3)OCCO4)cc12	Jurkat NFkB inh 59.7 | Jurkat NFkB conf inactive
COc1cc(/C=N/O)ccc1OCc1ccccc1Cl	none | Jurkat NFkB conf inactive
COc1ccc2c(c1)CCCC21NC(=O)N(CC(=O)N2CC(C)OC(C)C2)C1=O (configuration not stated)	none (no result: CHOP inhibitor)
Cc1ccc(C(=O)Nc2ccc(N3CCCC3)cc2)cc1	none
Cc1ccc(N(Cc2cc3ccccc3[nH]c2=O)S(=O)(=O)c2ccccc2)cc1	Jurkat NFkB inh 85 | Jurkat NFkB conf inactive
CCOc1cccc(/C=N/Nc2ccc(S(=O)(=O)N(CC)CC)cn2)c1O	Gli-Sufu block 90, Jurkat NFkB inh 60 | Jurkat NFkB conf inactive
